Active and inactive are the calls of the source. The calls are words filed in the database; no cut-off is given here.
What follows are compounds tested against T1, Mitogen-activated protein kinase 1 (Homo sapiens, UniProt P28482) (assay: Binding to phosphorylated ERK2 (unknown origin) by temperature dependent fluorescence (TdF) assay).
T1 sequence (P28482 whole entry): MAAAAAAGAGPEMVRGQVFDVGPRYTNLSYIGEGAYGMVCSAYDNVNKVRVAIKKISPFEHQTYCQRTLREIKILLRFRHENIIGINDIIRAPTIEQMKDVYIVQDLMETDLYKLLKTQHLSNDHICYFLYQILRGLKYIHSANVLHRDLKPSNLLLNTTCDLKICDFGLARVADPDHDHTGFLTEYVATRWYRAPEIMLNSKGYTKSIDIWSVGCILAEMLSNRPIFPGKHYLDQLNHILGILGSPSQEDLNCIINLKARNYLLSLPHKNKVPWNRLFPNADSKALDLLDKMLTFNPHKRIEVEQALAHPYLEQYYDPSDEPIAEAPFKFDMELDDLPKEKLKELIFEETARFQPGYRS

Row | Kd [nM] | Compound
1 | 2650 | O=C(Nc1ccc(O)c(Cl)c1)[C@@H]1CCN(CC(=O)N2CCN(c3ccc(Br)cc3)CC2)C1
2 | 1650 | O=C(Nc1ccc(O)cc1)C1CCN(CC(=O)N2CCN(c3cccc(Cl)c3)CC2)C1 (racemic)
3 | 980 | O=C(Nc1ccc(O)c(Cl)c1)[C@@H]1CCN(CC(=O)N2CCN(c3ccc(-c4ccsc4)cc3)CC2)C1
4 | 1890 | CC(=O)c1ccc(N2CCN(C(=O)CN3CCC(C(=O)Nc4ccc(O)cc4)C3)CC2)cc1 (racemic)

These compounds were tested against Mitogen-activated protein kinase 1 (Mus musculus) (UniProt P63085) (assay: Inhibition of inactive ERK2 (mouse) coupled with human MEK1 using IMAP peptide substrate after 30 mins by coupled ERK2 assay).
Chain of Mitogen-activated protein kinase 1 (Mus musculus) (P63085 whole entry, looked up): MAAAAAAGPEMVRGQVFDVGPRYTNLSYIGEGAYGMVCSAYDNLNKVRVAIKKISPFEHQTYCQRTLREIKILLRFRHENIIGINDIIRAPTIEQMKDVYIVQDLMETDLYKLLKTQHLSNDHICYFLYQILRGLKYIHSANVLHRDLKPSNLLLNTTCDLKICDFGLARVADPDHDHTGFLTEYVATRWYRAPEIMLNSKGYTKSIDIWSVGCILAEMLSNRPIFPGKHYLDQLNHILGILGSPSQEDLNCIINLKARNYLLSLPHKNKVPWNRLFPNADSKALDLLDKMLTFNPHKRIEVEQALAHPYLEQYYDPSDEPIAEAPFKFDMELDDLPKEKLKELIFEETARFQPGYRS

Row | IC50 [nM] | Compound
5 | 5000 | O=C(Nc1ccc(O)c(Cl)c1)[C@@H]1CCN(CC(=O)N2CCN(c3ccc(Br)cc3)CC2)C1
6 | 3400 | O=C(Nc1ccc(O)cc1)C1CCN(CC(=O)N2CCN(c3cccc(Cl)c3)CC2)C1 (racemic)
7 | 2100 | O=C(Nc1ccc(O)c(Cl)c1)[C@@H]1CCN(CC(=O)N2CCN(c3ccc(-c4ccsc4)cc3)CC2)C1
8 | 4000 | CC(=O)c1ccc(N2CCN(C(=O)CN3CCC(C(=O)Nc4ccc(O)cc4)C3)CC2)cc1 (racemic)

The compounds below were run against T1, Mitogen-activated protein kinase 1 (assay: Binding to unphosphorylated ERK2 (unknown origin) by temperature dependent fluorescence (TdF) assay).

Row | Kd [nM] | Compound
9 | 930 | O=C(Nc1ccc(O)c(Cl)c1)[C@@H]1CCN(CC(=O)N2CCN(c3ccc(Br)cc3)CC2)C1
10 | 920 | O=C(Nc1ccc(O)cc1)C1CCN(CC(=O)N2CCN(c3cccc(Cl)c3)CC2)C1 (racemic)
11 | 290 | O=C(Nc1ccc(O)c(Cl)c1)[C@@H]1CCN(CC(=O)N2CCN(c3ccc(-c4ccsc4)cc3)CC2)C1
12 | 1060 | CC(=O)c1ccc(N2CCN(C(=O)CN3CCC(C(=O)Nc4ccc(O)cc4)C3)CC2)cc1 (racemic)

These compounds were tested against T2, Dual specificity mitogen-activated protein kinase kinase; MEK1/2 (Homo sapiens) (UniProt P36507+Q02750) (assay: Binding affinity to phosphorylated MEK (unknown origin) by temperature dependent fluorescence (TdF) assay).
T2 sequence (P36507 whole entry, looked up): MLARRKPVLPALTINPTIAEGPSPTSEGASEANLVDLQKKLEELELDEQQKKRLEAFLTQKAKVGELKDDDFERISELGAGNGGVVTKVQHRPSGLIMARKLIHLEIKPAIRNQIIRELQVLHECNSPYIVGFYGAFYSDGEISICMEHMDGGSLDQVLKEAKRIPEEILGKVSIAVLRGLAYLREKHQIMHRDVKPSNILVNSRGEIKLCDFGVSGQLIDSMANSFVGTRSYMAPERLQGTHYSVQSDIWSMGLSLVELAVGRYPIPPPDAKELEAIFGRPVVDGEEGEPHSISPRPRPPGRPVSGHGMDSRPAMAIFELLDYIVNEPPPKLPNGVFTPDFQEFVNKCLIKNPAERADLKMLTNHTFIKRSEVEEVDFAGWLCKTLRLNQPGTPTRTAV
T2 sequence (Q02750 whole entry, looked up): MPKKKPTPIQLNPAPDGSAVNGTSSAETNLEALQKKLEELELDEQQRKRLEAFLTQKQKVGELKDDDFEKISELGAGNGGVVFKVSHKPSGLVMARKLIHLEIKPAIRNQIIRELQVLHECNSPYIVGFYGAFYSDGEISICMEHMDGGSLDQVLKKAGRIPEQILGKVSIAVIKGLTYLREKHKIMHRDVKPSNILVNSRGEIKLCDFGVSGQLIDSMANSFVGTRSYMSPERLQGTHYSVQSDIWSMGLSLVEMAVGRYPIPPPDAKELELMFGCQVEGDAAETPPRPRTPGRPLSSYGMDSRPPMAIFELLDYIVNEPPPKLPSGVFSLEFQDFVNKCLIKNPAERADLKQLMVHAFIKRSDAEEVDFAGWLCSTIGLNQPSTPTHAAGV

Row | Activity | Compound
13 | inactive | O=C(Nc1ccc(O)c(Cl)c1)[C@@H]1CCN(CC(=O)N2CCN(c3ccc(Br)cc3)CC2)C1
14 | inactive | O=C(Nc1ccc(O)cc1)C1CCN(CC(=O)N2CCN(c3cccc(Cl)c3)CC2)C1 (racemic)
15 | inactive | O=C(Nc1ccc(O)c(Cl)c1)[C@@H]1CCN(CC(=O)N2CCN(c3ccc(-c4ccsc4)cc3)CC2)C1
16 | inactive | CC(=O)c1ccc(N2CCN(C(=O)CN3CCC(C(=O)Nc4ccc(O)cc4)C3)CC2)cc1 (racemic)

The compounds below were run against T1, Mitogen-activated protein kinase 1 (assay: Inhibition of activated ERK2 (unknown origin) using IMAP peptide substrate after 30 mins by activated ERK2 assay).
Procedure, shortened: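 IMAP fluorescence-polarization assay. Started with 1 μM substrate peptide (100 nM fluorescein-labelled) and 30 μM ATP. Run 30 min, stopped with IMAP beads, read after 30 min. N = 2.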

Row | IC50 [nM] | Compound
17 | 8200 | O=C(Nc1ccc(O)c(Cl)c1)[C@@H]1CCN(CC(=O)N2CCN(c3ccc(Br)cc3)CC2)C1
18 | 12200 | O=C(Nc1ccc(O)cc1)C1CCN(CC(=O)N2CCN(c3cccc(Cl)c3)CC2)C1 (racemic)
19 | 20000 | O=C(Nc1ccc(O)c(Cl)c1)[C@@H]1CCN(CC(=O)N2CCN(c3ccc(-c4ccsc4)cc3)CC2)C1
20 | 18600 | CC(=O)c1ccc(N2CCN(C(=O)CN3CCC(C(=O)Nc4ccc(O)cc4)C3)CC2)cc1 (racemic)

The compounds below were run against T2, Dual specificity mitogen-activated protein kinase kinase; MEK1/2 (Homo sapiens) (assay: Binding affinity to unphosphorylated MEK (unknown origin) by temperature dependent fluorescence (TdF) assay).

Row | Activity | Compound
21 | inactive | O=C(Nc1ccc(O)c(Cl)c1)[C@@H]1CCN(CC(=O)N2CCN(c3ccc(Br)cc3)CC2)C1
22 | inactive | O=C(Nc1ccc(O)cc1)C1CCN(CC(=O)N2CCN(c3cccc(Cl)c3)CC2)C1 (racemic)
23 | inactive | O=C(Nc1ccc(O)c(Cl)c1)[C@@H]1CCN(CC(=O)N2CCN(c3ccc(-c4ccsc4)cc3)CC2)C1
24 | inactive | CC(=O)c1ccc(N2CCN(C(=O)CN3CCC(C(=O)Nc4ccc(O)cc4)C3)CC2)cc1 (racemic)

— ChEMBL document CHEMBL3351461, “Discovery of novel, dual mechanism ERK inhibitors by affinity selection screening of an inactive kinase” (J Med Chem, 2014)
